{"source": "ChEMBL document CHEMBL5712887", "about": "“Disruption of BRD4 at H3K27Ac-enriched enhancer region correlates with decreased c-Myc expression in Merkel cell carcinoma” (Epigenetics, 2015)", "key": {"[1]": {"system": "Mus musculus", "assay": "In vivo disruption of BRD4 occupancy at the putative c-Myc super-enhancer region in human MCC-3 cells xenografted NSG mouse at 50 mg/kg, ip administered daily for 3 weeks and measured post-last dose by ChIP-qPCR analysis", "type": "functional, organism-based", "method_in_brief": "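Frozen xenograft tumours crosslinked with 1% formaldehyde for 10 min, quenched with 0.125 M glycine, lysed and sonicated. Anti-BRD4 IP on anti-rabbit IgG beads. SYBR qPCR with primers at the putative c-Myc super-enhancer, plus control regions 5000 bp up- and downstream. 3 biological replicates, vehicle versus treated.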"}, "[2]": {"assay": "Antitumor activity against human MCC-3 cells xenografted in NSG mouse assessed as reduction in tumor volume at 50 mg/kg, ip administered daily for 3 weeks and measured post-last dose by caliper method relative to control", "type": "functional", "parameters": "scale not given: the % may be the effect or the level left"}, "[3]": {"assay": "Toxicity in human MCC-3 cells xenografted NSG mouse assessed as effect on general examination at 50 mg/kg, ip administered daily for 3 weeks", "type": "organism-based", "conditions": "in vivo, 504 h", "method_in_brief": "(§1)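 Mice with subcutaneous xenografts dosed i.p. daily for 3 weeks (vehicle 10% 2-hydroxypropyl-β-cyclodextrin in water) and monitored daily. Toxicity judged from body weight, food and water intake, activity and general examination.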"}, "[4]": {"assay": "Toxicity in human MKL-1 cells xenografted NSG mouse assessed as effect on food intake at 50 mg/kg, ip administered daily for 3 weeks", "type": "organism-based", "conditions": "in vivo, 504 h", "method_in_brief": "as §1"}, "[5]": {"assay": "Toxicity in human MCC-3 cells xenografted NSG mouse assessed as effect on body weight at 50 mg/kg, ip administered daily for 3 weeks", "type": "organism-based", "conditions": "in vivo, 504 h", "method_in_brief": "as §1"}, "[6]": {"assay": "Toxicity in human MCC-3 cells xenografted NSG mouse assessed as effect on food intake at 50 mg/kg, ip administered daily for 3 weeks", "type": "organism-based", "conditions": "in vivo, 504 h", "method_in_brief": "as §1"}, "[7]": {"system": "MCC-3", "assay": "Antitumor activity against human MCC-3 cells xenografted in NSG mouse assessed as reduction in c-Myc mRNA expression at 50 mg/kg, ip administered daily for 3 weeks and measured post-last dose by qRT-PCR analysis", "type": "functional, organism-based", "method_in_brief": "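Excised xenograft tumours from NSG mice dosed i.p. daily for 3 weeks (vehicle 10% 2-hydroxypropyl-β-cyclodextrin in water) versus vehicle group. c-Myc mRNA measured by qRT-PCR on 3 biological replicates.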"}, "[8]": {"assay": "Toxicity in human MCC-3 cells xenografted NSG mouse assessed as effect on activity at 50 mg/kg, ip administered daily for 3 weeks", "type": "organism-based", "conditions": "in vivo, 504 h", "method_in_brief": "as §1"}, "[9]": {"assay": "Toxicity in human MKL-1 cells xenografted NSG mouse assessed as effect on activity at 50 mg/kg, ip administered daily for 3 weeks", "type": "organism-based", "conditions": "in vivo, 504 h", "method_in_brief": "as §1"}, "[10]": {"system": "MCC-3", "assay": "Antitumor activity against human MCC-3 cells xenografted in NSG mouse assessed as effect on H3K27Ac expression at 50 mg/kg, ip administered daily for 3 weeks and measured post-last dose by immunoblotting method", "type": "functional, organism-based", "method_in_brief": "(§2)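 Tumours excised at endpoint from NSG mice bearing subcutaneous flank xenografts (~100 mm3 at randomisation), dosed i.p. daily for 3 weeks, vehicle 10% 2-hydroxypropyl-β-cyclodextrin in water. Lysates resolved by SDS-PAGE, electroblotted to PVDF (200V, 2 h). Membranes blocked in 5% milk, primary antibody overnight at 4°C, then secondary 1 h, and detected by ECL.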"}, "[11]": {"system": "MCC-3", "assay": "Antitumor activity against human MCC-3 cells xenografted in NSG mouse assessed as reduction in c-Myc expression at 50 mg/kg, ip administered daily for 3 weeks and measured post-last dose by immunoblotting method", "type": "functional, organism-based", "method_in_brief": "as §2"}, "[12]": {"assay": "Toxicity in human MCC-3 cells xenografted NSG mouse assessed as effect on water intake at 50 mg/kg, ip administered daily for 3 weeks", "type": "organism-based", "conditions": "in vivo, 504 h", "method_in_brief": "as §1"}, "[13]": {"assay": "Toxicity in human MKL-1 cells xenografted NSG mouse assessed as effect on general examination at 50 mg/kg, ip administered daily for 3 weeks", "type": "organism-based", "conditions": "in vivo, 504 h", "method_in_brief": "as §1"}, "[14]": {"assay": "Antitumor activity against human MKL-1 cells xenografted in NSG mouse assessed as reduction in tumor volume at 50 mg/kg, ip administered daily for 3 weeks and measured post-last dose by caliper method relative to control", "type": "functional", "parameters": "scale not given: the % may be the effect or the level left", "method_in_brief": "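NSG mice with subcutaneous flank xenografts (MKL-1: 2 × 10^7 cells in matrigel), randomised at ~100 mm3 (n ≥ 7 per group). Dosed i.p. daily for 3 weeks; vehicle 10% 2-hydroxypropyl-β-cyclodextrin in water. Calipers, volume = L2 × W/2; final tumour volume, mean ± SEM, Mann-Whitney test.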"}, "[15]": {"assay": "Toxicity in human MKL-1 cells xenografted NSG mouse assessed as effect on body weight at 50 mg/kg, ip administered daily for 3 weeks", "type": "organism-based", "conditions": "in vivo, 504 h", "method_in_brief": "as §1"}, "[16]": {"system": "MCC-3", "assay": "Antitumor activity against human MCC-3 cells xenografted in NSG mouse assessed as effect on BRD4 expression at 50 mg/kg, ip administered daily for 3 weeks and measured post-last dose by immunoblotting method", "type": "functional, organism-based", "method_in_brief": "as §2"}, "[17]": {"assay": "Toxicity in human MKL-1 cells xenografted NSG mouse assessed as effect on water intake at 50 mg/kg, ip administered daily for 3 weeks", "type": "organism-based", "conditions": "in vivo, 504 h", "method_in_brief": "as §1"}}, "note": "Activity calls are given as the source filed them. The calls are words filed in the database; no cut-off is given here.", "data": [{"smiles": "Cc1sc2c(c1C)C(c1ccc(Cl)cc1)=N[C@@H](CC(=O)OC(C)(C)C)c1nnc(C)n1-2", "values": [{"measurement": "Activity", "setting": "[1]", "value": "Active"}, {"measurement": "Activity", "setting": "[2]", "value": 75.6, "unit": "%"}, {"measurement": "Activity", "setting": "[3]", "value": "Non-Toxic"}, {"measurement": "Activity", "setting": "[4]", "value": "Non-Toxic"}, {"measurement": "Activity", "setting": "[5]", "value": "Non-Toxic"}, {"measurement": "Activity", "setting": "[6]", "value": "Non-Toxic"}, {"measurement": "Activity", "setting": "[7]", "value": "Active"}, {"measurement": "Activity", "setting": "[8]", "value": "Non-Toxic"}, {"measurement": "Activity", "setting": "[9]", "value": "Non-Toxic"}, {"measurement": "Activity", "setting": "[10]", "value": "inactive"}, {"measurement": "Activity", "setting": "[11]", "value": "Active"}, {"measurement": "Activity", "setting": "[12]", "value": "Non-Toxic"}, {"measurement": "Activity", "setting": "[13]", "value": "Non-Toxic"}, {"measurement": "Activity", "setting": "[14]", "value": 48.9, "unit": "%"}, {"measurement": "Activity", "setting": "[15]", "value": "Non-Toxic"}, {"measurement": "Activity", "setting": "[16]", "value": "inactive"}, {"measurement": "Activity", "setting": "[17]", "value": "Non-Toxic"}]}]}
